{"source": "paper PMC3530405", "about": "(Journal of immunology (Baltimore, Md. : 1950), 2012)", "assay_type_in_all_cases": "biochemical", "key": {"ERAP2^K [1]": {"target": "T1, ERAP2^K (Homo sapiens, UniProt Q6P179)", "T1 sequence (Q6P179 whole entry)": "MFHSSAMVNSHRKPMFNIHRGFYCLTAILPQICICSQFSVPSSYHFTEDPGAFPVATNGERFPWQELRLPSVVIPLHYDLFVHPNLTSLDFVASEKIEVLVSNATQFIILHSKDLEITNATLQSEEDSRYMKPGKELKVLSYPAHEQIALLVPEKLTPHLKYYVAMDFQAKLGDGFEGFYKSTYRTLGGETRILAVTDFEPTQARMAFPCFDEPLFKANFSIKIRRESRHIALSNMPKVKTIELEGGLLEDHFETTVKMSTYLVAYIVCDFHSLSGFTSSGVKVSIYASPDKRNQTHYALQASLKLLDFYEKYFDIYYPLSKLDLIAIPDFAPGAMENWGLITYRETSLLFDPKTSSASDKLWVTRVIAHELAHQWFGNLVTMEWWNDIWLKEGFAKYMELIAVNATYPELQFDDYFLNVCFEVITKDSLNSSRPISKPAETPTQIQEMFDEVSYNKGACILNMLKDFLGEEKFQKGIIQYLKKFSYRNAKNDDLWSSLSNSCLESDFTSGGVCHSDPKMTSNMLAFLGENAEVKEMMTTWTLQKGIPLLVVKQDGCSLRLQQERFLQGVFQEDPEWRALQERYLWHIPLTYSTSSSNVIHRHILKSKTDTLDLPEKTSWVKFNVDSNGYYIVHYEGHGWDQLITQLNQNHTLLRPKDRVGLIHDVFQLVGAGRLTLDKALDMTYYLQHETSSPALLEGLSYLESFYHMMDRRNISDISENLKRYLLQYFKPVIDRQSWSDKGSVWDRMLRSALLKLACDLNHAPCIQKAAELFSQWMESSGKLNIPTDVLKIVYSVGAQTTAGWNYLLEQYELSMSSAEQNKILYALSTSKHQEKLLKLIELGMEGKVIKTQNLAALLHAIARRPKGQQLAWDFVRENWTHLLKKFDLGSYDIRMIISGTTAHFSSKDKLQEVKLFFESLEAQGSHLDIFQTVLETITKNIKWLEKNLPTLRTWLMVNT", "experiment": "R-AMC hydrolysis / Michaelis-Menten analysis by ERAP2^K"}, "ERAP2^N [2]": {"target": "T2, ERAP2^N (Homo sapiens, UniProt Q6P179, K392N)", "T2 sequence (Q6P179 whole entry K392N)": "as the sequence (Q6P179 whole entry) above, with K392N counted along it", "experiment": "R-AMC hydrolysis / Michaelis-Menten analysis by ERAP2^N"}, "ERAP2^N [3]": {"target": "T2, ERAP2^N", "experiment": "Trimming of […] by ERAP2 alleles", "settings": "ERAP2^N vs ERAP2^K; MS (LTQ Orbitrap), <30% completion"}, "ERAP2^N [4]": {"target": "T2, ERAP2^N", "experiment": "Inhibition of R-AMC hydrolysis by ERAP2^N", "settings": "ERAP2^N vs ERAP2^K, Ki values only in Figure 7B", "in_short": "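His-tagged recombinant human ERAP2 (N392 or K392 form), baculovirus-expressed in Hi5 insect cells, Ni-NTA purified and thawed once before use. R-AMC hydrolysis was tracked against rising inhibitor concentrations by fluorescence (ex 380 nm, em 460 nm) over 5 min, with the slope taken as the rate.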"}, "ERAP2^K [5]": {"target": "T1, ERAP2^K", "experiment": "Peptide trimming by ERAP2^K", "settings": "for trimming rate relative to ERAP1: ERAP2^K compared to ERAP1", "in_short": "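20 μM peptide was incubated with 100 to 4,000ng (7.3 to 293.6nM) ERAP1 or recombinant ERAP2 at 37°C for 15 min to 1 hour in 50mM HEPES pH 7.0, 100mM NaCl. Reactions were stopped with 0.1% TFA, centrifuged, and run on C18 RP-HPLC (5–50% acetonitrile, A220). Initial rates were taken under <30% completion, and enzymes were compared in parallel. Products were identified by peptide controls and MS; epitope destruction was measured from accumulated smaller peptides.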"}, "ERAP2^N [6]": {"target": "T2, ERAP2^N", "experiment": "Peptide trimming by ERAP2^N", "settings": "20 μM precursor; for trimming rates, comparison of alleles: ERAP2^N vs ERAP2^K, 37°C, pH 7.0"}, "[7]": {"settings": "ERAP2^K, Michaelis-Menten analysis"}, "[8]": {"settings": "precursor carrying N-terminal leucine"}}, "note": "Entries after “also recorded” stand apart in the source; their conditions may differ."}
{"compound": "Cc1cc(=O)oc2cc(NC(=O)[C@@H](N)CCCN=C(N)N)ccc12", "note": "[R-AMC, L-Arginyl-7-amido-4-methyl coumarin]", "values": [{"measurement": "lowering of kcat constant", "setting": "ERAP2^K [1]; ERAP2^K vs ERAP2^N", "result": "about 18 fold"}, {"measurement": "Km", "setting": "ERAP2^K [1]; [7]", "result": "17 ± 5", "unit": "µM"}, {"measurement": "kcat", "setting": "ERAP2^K [1]; [7]", "result": "5.8±0.4 ×10^−3 sec^−1"}, {"measurement": "rate of hydrolysis", "setting": "ERAP2^K [1]; ERAP2^K, fluorescence ex 380 nm, em 460 nm, 5 min", "result": "4.8±3", "unit": "mmol/mol sec^−1"}, {"measurement": "change of substrate affinity between polymorphic states", "setting": "ERAP2^K [1]; ERAP2^N vs ERAP2^K", "result": "less than 2 fold"}, {"measurement": "Km", "setting": "ERAP2^N [2]; Michaelis-Menten analysis", "result": "30 ± 9", "unit": "µM"}, {"measurement": "kcat", "setting": "ERAP2^N [2]; Michaelis-Menten analysis", "result": "104±9 ×10^−3 sec^−1"}, {"measurement": "rate of hydrolysis", "setting": "ERAP2^N [2]; fluorescence ex 380 nm, em 460 nm, 5 min", "result": "78±1 mmol product/mol enzyme sec^−1"}]}
{"compound": "ASRHHAFSFR", "values": [{"measurement": "epitope generation rate, fold faster", "setting": "ERAP2^N [3]", "result": "about 2 fold"}]}
{"compound": "Amastatin", "values": [{"measurement": "inhibition of the two ERAP2 alleles", "setting": "ERAP2^N [4]", "result": "nearly identical"}]}
{"compound": "LSRHHAFSFR", "values": [{"measurement": "trimming rate relative to ERAP1", "setting": "ERAP2^K [5]; [8]", "result": "much less efficient"}]}
{"compound": "LSRYWAIRTR", "values": [{"measurement": "trimming rates, comparison of alleles", "setting": "ERAP2^N [6]", "result": "drastically different"}, {"measurement": "epitope generation from precursor", "setting": "ERAP2^K [5]; ERAP2^K, RP-HPLC, 20 μM peptide, 37°C, pH 7.0", "result": "essentially failing to produce detectable amounts of mature epitope; also recorded: absence of a visible epitope peak produced by ERAP2^K"}]}
{"compound": "RSRYWAIRTR", "values": [{"measurement": "trimming rates, comparison of alleles", "setting": "ERAP2^N [6]", "result": "almost identical rates by both ERAP2 alleles; also recorded: essentially identical for both alleles"}]}
{"compound": "SRHHAFSFR", "values": [{"measurement": "all three enzymes: epitope generation vs destruction", "setting": "ERAP2^K [5]; ERAP1, ERAP2^N and ERAP2^K, precursor carrying N-terminal leucine", "result": "generated the epitope faster than they destroyed it"}, {"measurement": "trimming rate relative to ERAP1", "setting": "ERAP2^K [5]; [8]", "result": "negligible compared to that of ERAP1"}]}
{"compound": "WLRRYLENGK", "values": [{"measurement": "trimming rate difference between alleles", "setting": "ERAP2^N [6]; ERAP2^N versus ERAP2^K", "result": 165, "unit": "fold"}]}
